This is an account of results in ChEMBL document CHEMBL1139294, “11-Phenyl-[b,e]-dibenzazepine compounds: novel antitumor agents” (Bioorg Med Chem Lett, 2009).

One assay has as its system A549. Description: Antiproliferative activity against human A549 cells by SRB assay. The assay is classed as functional, cell-based. (In general: The SRB assay estimates cell density from bound dye.)
Assay [1] concerns HT-29. Description: Antiproliferative activity against human HT-29 cells by SRB assay. The assay is classed as functional, cell-based.
Assay [2] can be described thus: Antiproliferative activity against human MMRU cells by SRB assay. The assay is classed as functional, cell-based.
A further assay has as its system MCF7. Briefly: Antiproliferative activity against human MCF7 cells by SRB assay. The assay is classed as functional, cell-based.
In a further assay the test system is HepG2. Description: Antiproliferative activity against human HepG2 cells by SRB assay. The assay is classed as functional, cell-based.
A further assay relates to U-118-MG. Description: Antiproliferative activity against human U118MG cells by SRB assay. The assay is classed as functional, cell-based.
For a further assay, the system named is HeLa. Description: Antiproliferative activity against human HeLa cells by SRB assay. The assay is classed as functional, cell-based.
A short description of assay [3]: Antiproliferative activity against human HTB-174 cells by SRB assay. The assay is classed as functional, cell-based.
In the next assay the test system is MDA-MB-231. Description: Antiproliferative activity against human MDA-MB-231 cells by SRB assay. The assay is classed as functional, cell-based.
A further assay has as its system NCI-H460. Briefly: Cell cycle arrest in human H460 cells assessed as DNA content at G0-G1 phase at 50 uM after 16 hrs by flow cytometry. The assay is classed as functional. The method, boiled down:
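H-460 NSCLC cells serum-starved 72 h, then exposed to 50 µM for 16 h, with DMSO vehicle control. Harvested cells were washed in cold PBS and fixed in 70% ethanol at 4 °C for at least 4 h. They were treated with 3 mg/ml RNase plus 50 µg/ml propidium iodide for 30 min at 37 °C. Flow cytometry gave percent cells in G0–G1, S and G2–M.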
For orientation: Flow cytometry measures light scatter and fluorescence of single cells or particles in a stream.

Assay [4] has as its system HT-29. Briefly: Cell cycle arrest in human HT-29 cells assessed as DNA content at G0-G1 phase at 25 uM after 16 hrs by flow cytometry. The assay is classed as functional. The method, boiled down:
(§1)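 HT-29 colon carcinoma cells were grown in complete medium and treated at 25 or 50 µM for 16 h, with 0.1% DMSO as vehicle. Cells were washed in cold PBS and fixed in 70% ethanol (4 °C, ≥4 h). Staining used 3 mg/ml ribonuclease and 50 µg/ml propidium iodide for 30 min at 37 °C. Phase distribution was measured by flow cytometry.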

Assay [5] concerns HT-29. Description: Cell cycle arrest in human HT-29 cells assessed as DNA content at S phase at 25 uM after 16 hrs by flow cytometry. The assay is classed as functional. Summed up:
as §1

The subject of assay [6] is HT-29. Description: Cell cycle arrest in human HT-29 cells assessed as DNA content at G2-M phase at 25 uM after 16 hrs by flow cytometry. The assay is classed as functional. Summed up:
as §1

Assay [7] concerns HT-29. Description: Cell cycle arrest in human HT-29 cells assessed as DNA content at G0-G1 phase at 50 uM by flow cytometry. The assay is classed as functional. The method, boiled down: as §1
For assay [8], the system named is HT-29. Briefly: Cell cycle arrest in human HT-29 cells assessed as DNA content at S phase at 50 uM by flow cytometry. The assay is classed as functional. Summed up: as §1
For assay [9], the system named is HT-29. Briefly: Cell cycle arrest in human HT-29 cells assessed as DNA content at G2-M phase at 50 uM by flow cytometry. The assay is classed as functional. The method, boiled down: as §1

As for `COc1ccc2c(c1)CN(C(=O)c1ccc([N+](=O)[O-])cc1)c1ccc(Cl)cc1C2c1ccccc1Cl` (centres undefined), the IC50 (usually the concentration needed to halve the response being measured) in the assay with A549 (Homo sapiens, A549) was found to be 1500 nM; in the assay on HT-29 [1] (Homo sapiens, HT-29) it was 600 nM; in assay [2] (Homo sapiens, MMRU), 500 nM; with MCF7 it was 1300 nM; in the assay with HepG2 it was 900 nM; in the assay with U-118-MG, 800 nM. The IC50 in the assay with HeLa worked out at 500 nM; in assay [3] it was 500 nM; in the assay on MDA-MB-231 it was 900 nM.

Turning to `CN(C)c1ccc(C(=O)N2Cc3ccccc3C(c3ccccc3)c3ccccc32)cc1` (centres undefined), the IC50 with A549 (Homo sapiens, A549) came to 2100 nM; with HT-29 [1] (Homo sapiens, HT-29), 1000 nM; with MCF7, 1700 nM; in the assay on HepG2, 1000 nM; in the assay with U-118-MG, 2600 nM; in the assay on HeLa, 900 nM. For the same molecule, the IC50 in the assay on MDA-MB-231 came out at 1700 nM.

Take `O=C(c1ccc([N+](=O)[O-])cc1)N1Cc2ccccc2C(c2ccccc2)c2ccccc21` (centres undefined): the IC50 in the assay on HT-29 [1] (Homo sapiens, HT-29) was determined as 700 nM; in assay [2] (Homo sapiens, MMRU) it was 500 nM; in the assay on HepG2 it was 900 nM; in the assay on U-118-MG it was 900 nM; in the assay with HeLa, 600 nM; in [3], 700 nM.

On to `Clc1ccccc1C1c2ccccc2CN(Cc2ccccc2)c2ccccc21` (centres undefined), for which the half-maximal inhibitory concentration (IC50) is more than 5000 nM in the assay on A549 (Homo sapiens, A549); more than 5000 nM in the assay on HT-29 [1] (Homo sapiens, HT-29); 4300 nM with MCF7; 4500 nM with HepG2; more than 5000 nM in the assay with HeLa; more than 5000 nM with MDA-MB-231.

Consider `O=C(Nc1ccc([N+](=O)[O-])cc1)N1Cc2ccccc2C(c2ccccc2Cl)c2ccccc21` (centres undefined), for which the IC50 with A549 (Homo sapiens, A549) was more than 5000 nM; in the assay on HT-29 [1] (Homo sapiens, HT-29), 4800 nM; in assay [2] (Homo sapiens, MMRU), 3100 nM; with MCF7, 2400 nM; in the assay on HepG2, 4500 nM; in assay [3] it was 4000 nM.

For the molecule `CN1Cc2ccccc2C(c2ccccc2Cl)c2ccccc21` (centres undefined), the IC50 in the assay on A549 (Homo sapiens, A549) was determined as 11400 nM; in the assay on HT-29 [1] (Homo sapiens, HT-29) it was 9700 nM; in [2] (Homo sapiens, MMRU) it was 4600 nM; in the assay with MCF7, 1700 nM.

As for `COC(=O)N1Cc2ccccc2C(c2ccccc2)c2ccccc21` (centres undefined), the IC50 in the assay with A549 (Homo sapiens, A549) is more than 10000 nM; in the assay with HT-29 [1] (Homo sapiens, HT-29), more than 10000 nM; in assay [2] (Homo sapiens, MMRU), 10000 nM.

Regarding `Nc1ccc(C(=O)N2Cc3ccccc3C(c3ccccc3Cl)c3ccccc32)cc1` (centres undefined), the IC50 with A549 (Homo sapiens, A549) was 3700 nM; in the assay on HT-29 [1] (Homo sapiens, HT-29), 1700 nM; in the assay with MCF7 it was 1100 nM; with HepG2, 1500 nM; in the assay with U-118-MG, 1600 nM; in the assay with HeLa it was 500 nM. The IC50 in the assay with MDA-MB-231 amounted to 1200 nM.

Take `O=C(Oc1ccccc1)N1Cc2ccccc2C(c2ccccc2Cl)c2ccccc21` (centres undefined): the IC50 with HT-29 [1] (Homo sapiens, HT-29) was 5000 nM; in the assay on MCF7 it was 4200 nM; in the assay on HepG2, 3600 nM.

In the case of `CC(C)(C)Oc1cccc(C(=O)N2Cc3ccccc3C(c3ccccc3Cl)c3ccccc32)c1` (centres undefined), the IC50 is 3700 nM with A549 (Homo sapiens, A549); 1700 nM in the assay on HT-29 [1] (Homo sapiens, HT-29); 3400 nM in the assay on MCF7; 1200 nM in the assay with HepG2; 2500 nM in the assay on U-118-MG; 1400 nM with HeLa. This molecule displayed an IC50 in the assay with MDA-MB-231 of 1500 nM.

For the molecule `COc1ccc(C(=O)N2Cc3ccccc3C(c3ccccc3Cl)c3ccccc32)cc1` (centres undefined), the IC50 with A549 (Homo sapiens, A549) is 1100 nM; in the assay with HT-29 [1] (Homo sapiens, HT-29), 400 nM; in [2] (Homo sapiens, MMRU), 200 nM; in the assay on MCF7, 500 nM; with HepG2 it was 400 nM; with U-118-MG it was 400 nM. For the same molecule, the IC50 is 200 nM with HeLa and 300 nM in assay [3].

For `Clc1ccccc1C1c2ccccc2CNc2ccccc21` (centres undefined), the IC50 in the assay on A549 (Homo sapiens, A549) stood at 5400 nM; in the assay with HT-29 [1] (Homo sapiens, HT-29) it was 1200 nM; in the assay on MCF7 it was 2700 nM; with HepG2, 900 nM; in the assay on U-118-MG it was 1400 nM; in the assay on HeLa, 1100 nM. The same molecule displayed an IC50 in the assay with MDA-MB-231 of 1300 nM.

For `COc1ccc2c(c1)C(c1ccccc1Cl)c1cc(Cl)ccc1N(C(=O)c1ccc([N+](=O)[O-])cc1)C2` (centres undefined), the IC50 in the assay on A549 (Homo sapiens, A549) was found to be 600 nM; with HT-29 [1] (Homo sapiens, HT-29) it was 200 nM; in [2] (Homo sapiens, MMRU), 200 nM; in the assay on MCF7 it was 700 nM; with HepG2, 400 nM; in the assay on U-118-MG, 400 nM. Moreover, the IC50 with HeLa was 200 nM; in [3], 200 nM; in the assay with MDA-MB-231 it was 400 nM.

On to `O=C(c1ccccc1)N1Cc2ccccc2C(c2ccccc2Cl)c2ccccc21` (centres undefined), for which the IC50 with A549 (Homo sapiens, A549) was determined as 2500 nM; in the assay with HT-29 [1] (Homo sapiens, HT-29), 600 nM; with MCF7, 1500 nM; in the assay with HepG2, 800 nM; in the assay with U-118-MG it was 1300 nM; in the assay on HeLa, 900 nM. In the assay on MDA-MB-231, the IC50 was found to be 1200 nM.

For `CC(C)(C)Oc1cccc(C(=O)N2Cc3ccccc3C(c3ccccc3)c3ccccc32)c1` (centres undefined), the IC50 with A549 (Homo sapiens, A549) is more than 5000 nM; with HT-29 [1] (Homo sapiens, HT-29) it was 1700 nM; in assay [2] (Homo sapiens, MMRU), 2500 nM; with MCF7 it was 4500 nM; in the assay on HepG2, 2600 nM; in assay [3], 3600 nM.

In the case of `C[N+](C)(C)c1ccc(C(=O)N2Cc3ccccc3C(c3ccccc3)c3ccccc32)cc1` (centres undefined), the concentration for half-maximal inhibition (IC50) in the assay on A549 (Homo sapiens, A549) is 2000 nM; in the assay with HT-29 [1] (Homo sapiens, HT-29), 1100 nM; in the assay on MCF7 it was 1700 nM; in the assay with HepG2, 1000 nM; in the assay on U-118-MG it was 1800 nM; in the assay with HeLa it was 400 nM. Further, in the assay on MDA-MB-231, the IC50 is 1300 nM.

Consider `O=C(c1ccc([N+](=O)[O-])cc1)N1Cc2ccccc2C(c2ccccc2Cl)c2ccccc21` (single isomer, unassigned; 9a), for which, in the assay on NCI-H460, the Activity amounted to 71.06%.

For `O=C(c1ccc([N+](=O)[O-])cc1)N1Cc2ccccc2C(c2ccccc2Cl)c2ccccc21` (single isomer, unassigned; 9b), the Activity in the assay with NCI-H460 came out at 74.96%.

Regarding `O=C(c1ccc([N+](=O)[O-])cc1)N1Cc2ccccc2C(c2ccccc2Cl)c2ccccc21` (stereo in doubt; 9), the half-maximal inhibitory concentration (IC50) came to 800 nM in the assay on A549 (Homo sapiens, A549); 300 nM with HT-29 [1] (Homo sapiens, HT-29); 200 nM in [2] (Homo sapiens, MMRU); 600 nM in the assay with MCF7; 300 nM in the assay on HepG2; 500 nM with U-118-MG. The results for the IC50 (in the assay with HeLa; in assay [3]; in the assay on MDA-MB-231) were 300 nM, 100 nM and 500 nM, respectively. Moreover, the Activity was 63.68% with HT-29 [4]; 25.79% in the assay on HT-29 [5]; 10.53% in the assay with HT-29 [6]; 69.22% in the assay with HT-29 [7]; 18.08% with HT-29 [8]; 12.69% in the assay with HT-29 [9]. In addition, the Activity in the assay with NCI-H460 worked out at 73.95%.

As for `O=C(c1ccccc1)N1Cc2ccccc2C(c2ccccc2)c2ccccc21` (stereo in doubt; 13), the IC50 in the assay on A549 (Homo sapiens, A549) is more than 10000 nM; with HT-29 [1] (ht-29), more than 10000 nM; in [2] (mmru), more than 10000 nM.

With `O=C(c1ccccc1)N1Cc2ccccc2C(c2ccccc2)c2ccccc21` (stereo in doubt; 17), the IC50 is more than 5000 nM with A549 (a549); 2600 nM in the assay with HT-29 [1] (ht-29); 2700 nM in [2] (mmru); 4200 nM in the assay with MCF7; 3400 nM with HepG2; 2600 nM in [3].
